VIM-2 inh: inhibitors of Pseudomonas aeruginosa VIM-2 metallo-beta-lactamase | purified VIM-2, nitrocefin hydrolysis, epi-absorbance fluorescence | actives 0.89% (n = 290,000) | inhibition, % at 5.6 µM;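 active = inhibition above the mean of all tested compounds plus 3 SD, cutoff set per screening run, cut at about 7.5% in these data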;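 note: red hydrolysis product quenches plate fluorescence so inhibitors raise well fluorescence; 0% = enzyme with DMSO and 100% = DMSO without enzyme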
CHT inh: inhibits the human high affinity choline transporter; AID 488975; CHT-expressing cells, membrane potential dye, choline response; active compounds read low; Q9GZV3; actives 0.86% (n = 310,000); B-score at 10 µM;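 active = B-score over 3 SD under the library average, and starting fluorescence ratio not unusually high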;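 note: choline stimulus applied at its EC90 after an EC20 pre-addition; B-score computed on integrated fluorescence ratio after choline addition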
ANO1 block: blocks the mouse calcium-activated chloride channel TMEM16A. actives 1.2% (n = 310,000). normalized B-score (activity score, 25-100; higher = stronger inhibition) at 10 µM. AID 588511. HEK293 TMEM16A/YFP iodide influx fluorescence, ionomycin;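 active = ratio plate-corrected score three or more library SD toward inhibition, starting fluorescence score within five deviations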;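 note: score derived from kinetic fluorescence span divided by baseline fluorescence per well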
IMP-1 inh: blocks Pseudomonas aeruginosa IMP-1 metallo-beta-lactamase; actives 0.45% (n = 290,000); purified IMP-1, nitrocefin hydrolysis, epi-absorbance fluorescence; AID 1556; inhibition, % at 5.6 µM;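 active = inhibition above the mean plus 3 SD of all compounds in the same screening run, cut at about 4.5% in these data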;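 note: 0% = IMP-1 with DMSO and 100% = DMSO wells lacking enzyme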
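System: Purified recombinant IMP-1 metallo-beta-lactamase enzyme | Measured by: Fluorescence quenching readout, ex 480/em 530 nm | Replication: Singlicate | Incubation: 15 min preincubation plus 25 min reaction at 25 °C | Evaluation: Percent inhibition from optical density relative to buffer-blank wells | Benchmarks: DMSO with and without IMP-1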
CHT allo act: allosteric activators of human choline transporter CHT | Q9GZV3 | CHT-expressing cells, membrane potential dye, choline EC20; active compounds read high; LV-AA mutant CHT in HEK293 cells | B-score at 10 µM | actives 0.49% (n = 310,000) | AID 488977;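 active = initial fluorescence not abnormally high and integrated response B-score, plate-corrected, over 3 SD above library mean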
ANO1 activ: mouse TMEM16A channel activation, primary screen. HEK293 TMEM16A/YFP-H148Q/I152L, iodide quench fluorescence; active compounds read low. B-score at 10 µM. actives 0.3% (n = 340,000). AID 623877;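 active = fluorescence-ratio B-score plate-corrected deviation score at least 3 library SD below zero, with starting fluorescence score within 5 deviations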;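 note: channel opened by trigger with iodide after compound preincubation; score built on the fluorescence ratio of max minus min over baseline; more negative score means more quench and so TMEM16A activation or potentiation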
TMEM16A reconf: re-confirmation of mouse TMEM16A chloride channel inhibitors | shares compounds with ANO1 block | HEK293 TMEM16A/YFP-H148Q, iodide quench fluorescence; ionomycin added to raise cell calcium | inhibition, % at 10 µM | actives 39% (n = 2,300) | AID 652189;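 active = mean duplicate percent inhibition, scaled so buffer wells are 0 and the reference blocker 100, over three buffer SD above buffer mean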
HEK293 Ca mobil: calcium mobilization counter-screen hit for TMEM16A inhibitor series. shares compounds with ANO1 block. TMEM16A/YFP HEK293, Fluo4 calcium mobilization. calcium response (% of ionomycin), % at 10 µM. actives 2% (n = 2,300);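 active = duplicate-averaged calcium signal over 20% of the ionomycin maximum, relative to buffer baseline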;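 note: each well's signal is peak minus trough fluorescence divided by its pre-addition baseline; 0% = buffer wells and 100% = ionomycin wells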
Parental YFP cnt: counter-screen for TMEM16A inhibitors: effect in parental YFP-HEK293 cells | shares compounds with ANO1 block | iodide YFP quench, ionomycin | YFP ratio F(max-min)/F0 at 10 µM | 2,300 tested, under 10 active | AID 652233;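 active = yellow fluorescent protein signal ratio exceeding the buffer control mean by over 5 SD of those controls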;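 note: ratio is mean of duplicate wells from kinetic YFP trace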
ClC-1 inh: rat ClC-1 inhibition, TMEM16A specificity screen; ratio percent, % at 10 µM; 2,300 tested, under 10 active; CHO ClC-1-YFP, iodide influx fluorescence quench; iodide control reads 0, buffer control 100; AID 652236; shares compounds with ANO1 block;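 active = duplicate-mean ratio percent above the mean of iodide-only control wells, which defines zero, plus 5 of their SD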;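 note: higher percent means stronger block of ClC-1 iodide influx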
Target sequence (P35524 whole entry, looked up): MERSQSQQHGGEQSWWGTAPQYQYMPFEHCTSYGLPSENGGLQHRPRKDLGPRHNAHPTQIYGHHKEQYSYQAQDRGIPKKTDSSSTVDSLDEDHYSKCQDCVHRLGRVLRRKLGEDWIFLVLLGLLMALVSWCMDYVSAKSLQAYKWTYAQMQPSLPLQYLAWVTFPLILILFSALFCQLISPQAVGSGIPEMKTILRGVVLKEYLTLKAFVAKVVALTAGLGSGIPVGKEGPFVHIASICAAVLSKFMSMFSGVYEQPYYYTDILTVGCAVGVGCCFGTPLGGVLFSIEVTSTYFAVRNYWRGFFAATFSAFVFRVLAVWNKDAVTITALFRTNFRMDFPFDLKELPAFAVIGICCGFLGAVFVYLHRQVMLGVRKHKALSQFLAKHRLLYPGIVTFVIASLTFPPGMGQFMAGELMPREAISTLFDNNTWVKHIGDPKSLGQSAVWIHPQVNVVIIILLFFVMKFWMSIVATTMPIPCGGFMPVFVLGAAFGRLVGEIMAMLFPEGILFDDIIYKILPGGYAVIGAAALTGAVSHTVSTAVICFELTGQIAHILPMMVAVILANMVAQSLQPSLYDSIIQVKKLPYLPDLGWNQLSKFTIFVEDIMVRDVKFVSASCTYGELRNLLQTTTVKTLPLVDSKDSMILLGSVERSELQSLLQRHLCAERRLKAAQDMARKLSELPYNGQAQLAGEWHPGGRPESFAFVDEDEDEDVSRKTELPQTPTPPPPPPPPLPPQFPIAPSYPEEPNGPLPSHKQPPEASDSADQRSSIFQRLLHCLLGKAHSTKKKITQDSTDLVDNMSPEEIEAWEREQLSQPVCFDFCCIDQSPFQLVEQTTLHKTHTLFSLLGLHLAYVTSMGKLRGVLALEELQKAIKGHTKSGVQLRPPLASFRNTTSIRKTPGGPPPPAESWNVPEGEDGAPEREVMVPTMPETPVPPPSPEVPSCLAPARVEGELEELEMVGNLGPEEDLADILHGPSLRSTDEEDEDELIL
Active calls of the source: *; i = inactive; nt = no result shown. Most compounds without a hit are left out; they make up all but 3.4% or so of the library.

SMILES	VIM-2 inh	CHT inh	ANO1 block	IMP-1 inh	CHT allo act	ANO1 activ	TMEM16A reconf	HEK293 Ca mobil	Parental YFP cnt	ClC-1 inh
CCOC(=O)N1CCC(=C2c3ccc(Cl)cc3CCc3cccnc32)CC1	-3.0	i	25*	-3.3	i	i	i	i	-1.12	-15.5
Cc1ccc(-n2ccc(=O)c(C(=O)Nc3ccc(S(=O)(=O)Nc4onc(C)c4C)cc3)n2)cc1	2.0	i	i	-3.9	i	i	nt	nt	nt	nt
CCOc1ccc(CC(=O)N/N=C(\C)c2cccnc2)cc1	-4.1	i	i	-4.1	i	i	nt	nt	nt	nt
Cc1cnc(CNC(=O)C2CCC(=O)N(CCc3ccc(Cl)cc3)C2)cn1 (configuration not stated)	-0.9	nt	nt	3.0	nt	i	nt	nt	nt	nt
COc1c(C(CC(C)C)OC(C)=O)ccc2c1C(=O)OCc1cc(C)cc(O)c1O2 (configuration not stated)	nt	i	100*	nt	i	i	23.5%*	i	-1.06	-14.5
CCOC(=O)CNC(=O)C(NC(=O)C1CCC(C)CC1)C(C)CC (configuration not stated)	-5.1	i	25*	-1.3	i	i	i	i	-1.09	-2.0
Fc1ccc(CSc2nc3ccccc3[nH]2)c2ccccc12	-1.1	i	100*	-3.6	i	i	32.5%*	i	-0.848	-5.0
FC(F)Sc1ccc(NC(=S)NC2CCCCC2)cc1	-3.3	i	i	-5.0	i	i	nt	nt	nt	nt
COc1cccc(CNS(=O)(=O)c2ccc3c(c2)CC(C)N3C(=O)C2CC2)c1 (configuration not stated)	-0.8	i	i	-2.1	i	i	nt	nt	nt	nt
C[C@@H](NC(=O)c1nc[nH]c1C(=O)NC1CCN(C(=O)OC(C)(C)C)CC1)c1ccccc1	nt	nt	nt	nt	nt	i	nt	nt	nt	nt
Cc1ccc(-n2c(C)cc(C(=O)CSc3nncs3)c2C)cc1	-5.2	i	100*	-1.9	i	i	50.5%*	i	-0.897	-18.0
CN1C(=O)/C(=C/c2ccc(OC(=O)c3ccco3)cc2)SC1=S	-4.7	i	i	-0.1	i	i	i	i	-1.2	-21.5
N#CC1(NC(=O)COC(=O)C2CCN(S(=O)(=O)c3ccc4c(c3)OCCO4)CC2)CCCCC1	nt	nt	nt	nt	nt	i	nt	nt	nt	nt
COc1ccc2c(c1)c1nnc(SCC(=O)NC3CC3)nc1n2C	0.4	i	i	-2.9	i	i	nt	nt	nt	nt
Cc1cc(C)nc(NCC(O)CNc2ccccc2Cl)n1 (configuration not stated)	-2.3	i	25*	-3.1	i	i	35.5%*	i	-1.17	-13.5
Cc1ccccc1C1C(C#N)=C2N=C(N)c3c(sc4c3CCCCC4)N2C2=C1C(=O)CC(C)(C)C2 (configuration not stated)	-1.7	i	i	0.1	i	i	i	i	-1.07	0.5
Cc1cccc(OCCC(=O)Nc2ccc(C)c(S(=O)(=O)N3CCCCC3)c2)c1	-0.6	i	25*	-2.5	i	i	34.0%*	i	-1.12	-13.0
CN(CC(=O)Nc1cccc(S(=O)(=O)N2CCOCC2)c1)CC(=O)Nc1ccc(Cl)c(C(F)(F)F)c1	nt	i	25*	nt	i	i	i	i	-1.31	-9.5
COc1ccc(-c2noc(CN(C(=O)c3cccs3)C(C)C)n2)cc1	-1.4	i	100*	-2.2	i	i	i	i	-0.957	1.0
COc1cccc(OCCN2CCN(c3ncnc4c3cnn4-c3ccccc3)CC2)c1	-3.6	i	100*	-4.3	i	i	i	i	-0.883	-9.5
N#Cc1c(NC(=O)CN2CCN(C(=O)c3ccco3)CC2)sc2c1CCCCC2	-3.3	i	25*	-2.8	i	i	i	i	-1.17	-18.0
CCc1ccc(C(=O)Nc2ccc(OC)c(S(=O)(=O)N3CCOCC3)c2)cc1	1.8	i	100*	-0.3	i	i	i	i	-0.982	-9.0
Cc1ccc(S(=O)(=O)N2CCC(C(=O)N3CCc4ccccc43)CC2)cc1C	nt	nt	nt	nt	nt	i	nt	nt	nt	nt
CCN1CCN(CCCNC(=O)c2cc3c(=O)[nH]c4ccccc4c3s2)CC1	7.0	i	i	-3.8	i	i	nt	nt	nt	nt
O=c1[nH]c2ccccc2n1Cc1ccccc1	-2.8	i	i	-2.5	i	i	nt	nt	nt	nt
SMILES	VIM-2 inh	CHT inh	ANO1 block	IMP-1 inh	CHT allo act	ANO1 activ	TMEM16A reconf	HEK293 Ca mobil	Parental YFP cnt	ClC-1 inh
CCOC(=O)CCSc1nc(C(C)(C)C)cc(C(F)(F)F)c1C#N	-2.0	i	100*	-2.0	i	i	i	i	-1.19	-5.5
Cc1cc(Cl)ccc1OCc1nc(-c2ccc(O)cc2)n[nH]1	-5.0	i	25*	-5.4	i	i	26.0%*	i	-0.983	-16.0
CCCc1ccc(S(=O)(=O)NCc2nnc(SC)n2C)cc1	-2.4	i	i	-3.2	i	i	nt	nt	nt	nt
Clc1ccc(-c2nnc(CSc3nnc(-c4cccs4)n3Cc3ccccc3)o2)cc1	0.3	i	25*	-2.2	i	i	41.5%*	i	-0.987	-21.5
CN(C)CC1CCCCC1OC(=O)c1ccc(S(=O)(=O)N(C)c2ccccc2)cc1 (configuration not stated)	-3.3	i	i	-1.9	i	i	nt	nt	nt	nt
O=S(=O)(Nc1nc2ccccc2nc1Cl)c1ccc2ccccc2c1	-2.4	i	100*	-1.7	i	i	28.5%*	i	-1.04	-12.5
CCCC(=O)c1ccc(N2CCN(C(=O)c3ccccc3Br)CC2)c(F)c1	-3.8	i	100*	-1.2	i	i	20.0%*	i	-0.881	-3.5

Screening data as filed in PubChem.
